PHOSPHO1 inh: PHOSPHO1 (human) inhibition. inhibition, % at 13.3 µM. Q8TCT1. 290,000 tested, 1.1% active. recombinant PHOSPHO1, absorbance phosphatase assay. AID 1565; in the data active means inhibition above about 60%
Target sequence (Q8TCT1 whole entry, looked up): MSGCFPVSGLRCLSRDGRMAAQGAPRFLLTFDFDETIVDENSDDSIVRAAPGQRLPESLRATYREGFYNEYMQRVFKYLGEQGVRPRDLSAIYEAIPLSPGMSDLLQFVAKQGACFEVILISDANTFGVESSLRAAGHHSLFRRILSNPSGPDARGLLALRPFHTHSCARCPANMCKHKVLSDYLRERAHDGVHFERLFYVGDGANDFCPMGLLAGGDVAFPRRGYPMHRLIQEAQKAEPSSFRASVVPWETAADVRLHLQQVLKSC
A3A deaminase: inhibitors of human APOBEC3A DNA deaminase. inhibition, % at 20 µM. 330,000 tested, 0.41% active. P31941. recombinant A3A, FAM/TAMRA ssDNA deamination fluorescence;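 active means at least 40% inhibition at 20 µM here, with at most 30% in a related deaminase screen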;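 further: plate controls were A3A with DMSO for no effect and wells lacking A3A enzyme for full effect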
Target sequence (P31941 whole entry, looked up): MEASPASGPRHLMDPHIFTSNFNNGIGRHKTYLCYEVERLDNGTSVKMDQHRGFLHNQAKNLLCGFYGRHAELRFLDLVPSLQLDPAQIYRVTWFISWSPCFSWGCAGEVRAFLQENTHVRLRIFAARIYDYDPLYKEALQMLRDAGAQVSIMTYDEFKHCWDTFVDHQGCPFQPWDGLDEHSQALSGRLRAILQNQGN
TbMetRS inhib: Trypanosoma brucei MetRS inhibition; purified T. brucei MetRS, ATP depletion, Kinase-Glo luminescence; inhibition, % at 11.9 µM; 360,000 tested, 0.4% active; AID 624268;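 active means inhibition above a per-plate cutoff of the control wells' mean inhibition plus 3 SD, cut at about 5.5% in these data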;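 further: 0% = DMSO wells median and 100% = median of wells with control inhibitor compound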
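Dosing: 11.9 µM single point; system: parasite MetRS enzyme; technique: luminescence of leftover ATP; times: 15 min enzyme-compound preincubation, 2 h reaction, 10 min detection, 25 °C; replicates: each compound tested once; read-out basis: percent inhibition relative to median high and low control wells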
APOBEC3G inh: APOBEC3G (human) deaminase inhibition; Q9HC16; 330,000 tested, 0.28% active; inhibition, % at 20 µM; recombinant A3G, ssDNA deamination FAM/TAMRA fluorescence; AID 493012;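 active means inhibition of at least 40% at 20 µM, with no more than 30% in the related APOBEC3A deaminase screen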;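 further: plate controls were DMSO wells with A3G for no effect and wells lacking A3G enzyme for full effect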
p-CIP stab down: lowers stability of the mouse p/CIP coactivator protein | Q05BA5 | F442A p/CIP-EGFP cells, EGFP fluorescence, 16 h | decrease of EGFP signal, % at 10 µM | 290,000 tested, 0.01% active;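 active means EGFP signal decrease of at least 30% at 10 µM or well 3 SD below plate mean, unless failing retest; inactive means the rest, including hits failing retest or dose response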
Tb MetRS conf: confirmation of Trypanosoma brucei MetRS inhibitors; shares compounds with TbMetRS inhib; T. brucei MetRS enzyme, luminescence (ATP depletion); inhibition, % at 11.9 µM; 1,400 tested, 93% active; in the data active means inhibition above about 7%
Jurkat cytotox: counter-screen for T. brucei MetRS inhibitors: Jurkat cell cytotoxicity | shares compounds with TbMetRS inhib | Jurkat cells viability, ATP luminescence | inhibition, % at 8.3 µM | 1,400 tested, 12% active | AID 624413; in the data active means inhibition above about 15%;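 further: 0% = vehicle and 100% = reference inhibitor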
Tb MetRS inh FP: T. brucei MetRS inhibition, orthogonal assay; shares compounds with TbMetRS inhib; purified T. brucei MetRS, fluorescence polarization; inhibition, % at 11.9 µM; 1,400 tested, 44% active; in the data active means inhibition above about 17%;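 further: 0% = vehicle wells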
Numbers without * were called inactive; x = no result given. An excerpt weighted towards active compounds, which were near 1.8% of everything screened.

SMILES	PHOSPHO1 inh	A3A deaminase	TbMetRS inhib	APOBEC3G inh	p-CIP stab down	Tb MetRS conf	Jurkat cytotox	Tb MetRS inh FP
CC(=O)[C@H]1CC[C@H]2[C@@H]3C=CC4=CC(=O)CC[C@@]4(C)[C@@H]3CC[C@]12C	x	-3.4	-0.4	-8.2	x	x	x	x
Cc1cc(NS(=O)(=O)c2ccc(NC(=O)Nc3ccccc3)cc2)no1	-10.0	2.1	8.4*	-5.9	-4.8	16.1*	5.2	-4.0
O=C(NCc1nc2ccccc2[nH]1)C1=C[C@@H](C2CC2)C[C@@H](OCc2ccc(CO)cc2)O1	21.9	2.2	80.5*	-2.4	6.5	99.2*	-4.3	86.8*
O=C(CCCSc1nc2ccccc2[nH]1)NCc1ccccc1Cl	-28.9	19.1	10.2*	-9.8	-14.7	17.3*	6.7	6.0
CC(C)C[C@@H]1COc2cc(N3CC[C@H](O)C3)ccc2S(=O)(=O)N1	x	x	-0.5	x	x	x	x	x
O=C(NCCc1nc2ccccc2[nH]1)c1ccc([N+](=O)[O-])cc1	-1.3	-3.5	36.0*	-3.4	-9.9	58.2*	3.7	29.2*
COc1ccc(COn2nnc3ccc(S(=O)(=O)N4CCOCC4)cc32)cc1F	x	-4.3	-0.1	-7.6	x	x	x	x
COc1ccc(OC)c(CCNC(=O)CCCC(=O)n2ncc3cc(C)ccc32)c1	1.8	-3.2	0.1	-6.4	-3.2	x	x	x
CN(C)c1ccc(C(=O)c2ccccc2)cc1	49.4	-0.3	-0.3	-4.6	2.2	x	x	x
Cc1ccc(C)c(OCCC(=O)Nc2cccc(S(=O)(=O)NC3=NCCCCC3)c2)c1	x	0.0	7.0*	-2.8	x	22.3*	5.6	18.5*
Cc1ccc2nc(NCc3ccccc3)[nH]c2c1	-0.3	x	17.1*	x	6.2	27.8*	70.2*	13.2
CN(C)c1ccc(N=Nc2ccccc2C(=O)OCC(=O)N(C)c2ccccc2)cc1	-14.5	-3.2	-0.2	-5.2	-0.5	x	x	x
Cc1cccc(CC(=O)c2c[nH]c3ccccc23)c1	24.6	0.5	11.4*	-1.7	6.0	21.9*	10.2	13.1
c1ccc(CCn2cnc3ccccc32)cc1	16.5	-4.0	0.1	-3.1	2.0	x	x	x
COc1cccc(-c2nc(-c3ccc(Br)o3)no2)c1	33.4	-4.8	-0.4	-0.9	-0.4	x	x	x
O=c1c(Cc2ccc(Cl)cc2Cl)c(O)ccn1Cc1ccc(Cl)cc1	13.9	-2.6	5.9*	-3.7	-0.8	16.4*	6.0	12.7
Clc1cc(Br)ccc1OCCCn1ccnc1	-3.9	-5.5	9.9*	-2.1	-2.6	17.0*	5.0	12.1
O=c1[nH]c2ccccc2nc1NCc1ccccc1	x	-1.7	-0.3	-5.0	-8.2	x	x	x
CC1CC1C(=O)OCC(=O)Nc1ccc(Cl)cn1 (stereo not given)	x	-0.8	-0.1	-5.1	x	x	x	x
O=C(CNc1cc(S(=O)(=O)N2CCOCC2)ccc1NCC1CCCO1)Nc1ccccc1F (stereo not given)	18.5	-3.5	10.5*	-4.6	-23.1	4.2	-1.1	-5.2
C1=C(CCNc2ncnc3c2[nH]c2ccccc23)CCCC1	6.0	x	79.2*	x	-16.8	97.5*	55.9*	75.7*
CCOc1ccc(C2c3[nH]c4ccccc4c3C[C@H]3C(=O)N(C4CCN(Cc5ccccc5)CC4)CC(=O)N23)cc1OC (stereo not given in full)	10.9	0.8	-0.8	1.2	-16.8	x	x	x
Cc1ccc2nc(SCC(=O)c3c(N)n(C)c(=O)n(C)c3=O)[nH]c2c1	-114.4	4.7	0.7	-1.3	10.5	x	x	x
CCN(CC)S(=O)(=O)c1ccc(=O)n(CC(=O)N2Cc3ccccc3CC2C(N)=O)c1 (stereo not given)	x	-1.7	-0.4	-7.6	x	x	x	x
CC(C)(C)[C@H]1C=C(C(=O)NCc2nc3ccccc3[nH]2)O[C@@H](OCCCCO)C1	31.7	3.2	57.0*	3.3	-5.0	96.5*	-6.2	60.9*
SMILES	PHOSPHO1 inh	A3A deaminase	TbMetRS inhib	APOBEC3G inh	p-CIP stab down	Tb MetRS conf	Jurkat cytotox	Tb MetRS inh FP
CN(CC(=O)Nc1ccc(Cl)cc1)C(=O)c1cccc(S(=O)(=O)N(C)C)c1	6.6	32.6	9.1*	7.6	2.1	18.9*	4.7	6.0
C[C@H](NC(=O)C1CC(=O)N(c2ccc3c(c2)OCO3)C1)C(=O)NC1CCCC1 (stereo not given in full)	19.9	0.4	0.4	0.9	-27.0	x	x	x
c1ccc(CCNc2ccnc3cc4ccccc4cc23)cc1	-7.5	x	84.4*	x	-0.9	91.6*	81.1*	83.1*
Cn1c(-c2ccccc2)n[nH]c1=S	-8.5	-7.2	-0.2	7.3	3.8	x	x	x
C[C@H]1C=C(C(=O)NCc2nc3ccccc3[nH]2)O[C@@H](OCCCCO)C1	x	-2.2	14.0*	-3.8	x	54.1*	0.2	27.1*
CCCCN(C(=O)C1CC(=O)N(c2ccc(C)cc2)C1)c1c(N)n(CCC)c(=O)[nH]c1=O (stereo not given)	x	21.2	-0.3	-0.7	x	x	x	x
CC(C)c1ccc(S(=O)(=O)/N=C2/C=C(Sc3ncn[nH]3)C(=O)c3ccccc32)cc1	6.1	x	1.4	x	-3.0	x	x	x
O=C(NCCc1nc2ccccc2[nH]1)c1ccc(F)cc1	27.7	12.1	6.4*	2.3	-3.9	10.3*	-1.4	1.1
CN(C)/C=C(\C=N\OCc1ccc(Cl)cc1Cl)C(=O)Nc1ccc(Cl)c(Cl)c1	-0.3	-5.1	65.9*	-7.2	-7.4	9.2*	-3.7	3.3
CCN(CC)C(=O)C(=O)c1cccn1-c1c(Cl)cccc1C#N	32.8	0.0	1.8	-2.5	-7.0	x	x	x
c1ccc2[nH]c(NCc3ccc4c(c3)OCO4)nc2c1	7.7	-3.1	18.0*	-8.1	7.1	30.4*	3.1	14.4
Nc1cc(C(=O)OCC(=O)NCc2ccc(F)cc2)ccc1Cl	-46.2	-1.4	43.0*	-0.1	-23.1	62.6*	-3.9	33.8*
COCCn1c(SC2CCCCC2=O)nnc1-c1ccncc1 (stereo not given)	6.6	-1.6	0.5	-6.0	17.2	x	x	x
CCOc1ccc(NC(=O)C2CCCN(S(=O)(=O)c3ccc4c(c3)C(C)(C)C(=O)N4C)C2)cc1 (stereo not given)	x	x	0.2	x	x	x	x	x
CCOC(=O)Cn1ccc(O)c(Cc2ccc(Cl)cc2Cl)c1=O	35.2	-4.5	22.6*	-6.8	-17.7	38.1*	4.7	16.1
COCC(=O)NCCc1nc2ccccc2[nH]1	6.3	2.4	-0.5	-3.3	-12.4	x	x	x

From PubChem
